Source: article PMC12126168 (Drug Design, Development and Therapy, 2025)
pIC50: −log10 of the molar value.

Assays:
various tumor cell lines = experiment: Antiproliferative activity on various tumor cell lines; format: cell-based; conditions: read-out: IC50 against a variety of cell lines
Procedure, shortened: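 Cells seeded at 1000 per well in 18 μL medium and pre-incubated 24 h at 37°C, 5% CO2. Test compound in DMSO (final DMSO <0.1%) added at 10 points, 2-fold dilutions from 10 μM, then cultured 72 h. Cell-Titer glo reagent added and […]. Inhibition computed per concentration and IC50 obtained from sigmoid curve fit.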

[1] = Single-dose pharmacokinetics in SD rats; format: in vivo; conditions: after gavage or tail vein injection of V12
Procedure, shortened: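 Male SD rats (240–280 g), 4 groups of 3. Compound in DMSO/castor oil/saline 5%/5%/90%, dosed 1 mg/kg i.v. or 10 mg/kg orally. Blood drawn from fundus venous plexus at 2, 5, 15, 30 min and 1, 2, 4, 8, 24 h into heparin tubes, then centrifuged at 4°C for plasma. Plasma levels measured by LC-MS/MS with non-compartmental analysis.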

[2] = Body weight of nude mice after oral administration; format: in vivo; conditions: oral doses 100 mg/kg and 300 mg/kg

Row | SMILES | pIC50 (various tumor cell lines) | metabolism in vivo [1] | body weight of the nude mice [2]
1 | CONC(=O)c1cccc2c1cc(C)n2-c1nc2c(c(NCc3ccccc3)n1)CCCN2 [V12, 1-(4-(Benzylamino)-5,6,7,8-Tetrahydropyrido[2,3-D]pyrimidin-2-Yl)-N-Methoxy-2-Methyl-1H-Indole-4-Carboxamide] | > 6.00 | rapidly metabolizes into V13 | comparable to that of the control group
2 | Cc1cc2c(C(=O)O)cccc2n1-c1nc2c(c(NCc3ccccc3)n1)CCCN2 [V13, 1-(4-(Benzylamino)-5,6,7,8-Tetrahydropyrido[2,3-D]pyrimidin-2-Yl)-2-Methyl-1H-Indole-4-Carboxylic Acid] | > 6.00 | – | –
